Results reported in ChEMBL document CHEMBL4811275, “Iodinated 1,2-diacylhydrazines, benzohydrazide-hydrazones and their analogues as dual antimicrobial and cytotoxic agents” (Bioorg Med Chem, 2021).
Values after ≈ are worked out from the molar mass of the structure shown.

Assays:
[1] = tested on: Pichia kudriavzevii; test: Antifungal activity against Candida krusei ATCC 6258 assessed as reduction in fungal growth incubated for 48 hrs by broth microdilution method; format: functional
Summary of the method: (§1)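 Broth microdilution per EUCAST (yeasts and moulds), modified: twofold dilutions from DMSO (final ≤1% v/v) in RPMI-1640 with L-glutamine, 2% glucose, MOPS-buffered pH 7.0; scale from 0.49 µM. Static, dark, humidified, 35 ± 2 °C for 24 and 48 h (Trichophyton interdigitale 72 and 120 h). MIC = complete visible inhibition by eye; duplicates within one dilution step.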

[2] = tested on: Trichophyton interdigitale; test: Antifungal activity against Trichophyton interdigitale ATCC 9533 assessed as reduction in fungal growth incubated for 120 hrs by broth microdilution method; format: functional; summary of the method: as §1
[3] = tested on: Staphylococcus aureus; test: Antibacterial activity against methicillin-resistant Staphylococcus aureus ATCC 43300 assessed as reduction in bacterial growth incubated for 48 hrs by broth microdilution method; format: functional
Summary of the method: (§2)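 EUCAST-based broth microdilution in cation-adjusted Mueller-Hinton broth. DMSO stocks, final DMSO ≤1% v/v, concentration scale starting from 0.49 µM. Static incubation at 35 ± 2 °C, dark and humidified. Run in duplicate, accepted only if parallel MICs differ by at most one dilution step. MIC is the lowest concentration with no visible growth by naked eye.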

[4] = tested on: Candida albicans; test: Antifungal activity against Candida albicans ATCC 24443 assessed as reduction in fungal growth incubated for 24 hrs by broth microdilution method; format: functional; summary of the method: as §1
[5] = tested on: Staphylococcus epidermidis; test: Antibacterial activity against Staphylococcus epidermidis ATCC 12228 assessed as reduction in bacterial growth incubated for 24 hrs by broth microdilution method; format: functional
Summary of the method: (§3)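 Cation-adjusted Mueller-Hinton broth microdilution per EUCAST, modified; compounds from DMSO stocks, final DMSO ≤1% v/v; scale starting from 0.49 µM. Static incubation at 35 ± 2 °C, dark, humidified, read at 24 and 48 h. MIC = lowest concentration with no visible growth by eye; duplicates, parallel readings within one dilution step; growth and medium/DMSO controls included.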

[6] = tested on: Staphylococcus aureus; test: Antibacterial activity against Staphylococcus aureus ATCC 29213 assessed as reduction in bacterial growth incubated for 48 hrs by broth microdilution method; format: functional; summary of the method: as §3
[7] = tested on: Candida parapsilosis; test: Antifungal activity against Candida parapsilosis ATCC 22019 assessed as reduction in fungal growth incubated for 24 hrs by broth microdilution method; format: functional; settings: Lodderomyces parapsilosis; summary of the method: as §1
[8] = tested on: Staphylococcus aureus; test: Antibacterial activity against Staphylococcus aureus ATCC 29213 assessed as reduction in bacterial growth incubated for 24 hrs by broth microdilution method; format: functional; summary of the method: as §3
[9] = tested on: Staphylococcus epidermidis; test: Antibacterial activity against Staphylococcus epidermidis ATCC 12228 assessed as reduction in bacterial growth incubated for 48 hrs by broth microdilution method; format: functional; summary of the method: as §3
[10] = tested on: Trichophyton interdigitale; test: Antifungal activity against Trichophyton interdigitale ATCC 9533 assessed as reduction in fungal growth incubated for 72 hrs by broth microdilution method; format: functional; summary of the method: as §1
[11] = tested on: Staphylococcus aureus; test: Antibacterial activity against methicillin-resistant Staphylococcus aureus ATCC 43300 assessed as reduction in bacterial growth incubated for 24 hrs by broth microdilution method; format: functional; summary of the method: as §2
[12] = tested on: Pichia kudriavzevii; test: Antifungal activity against Candida krusei ATCC 6258 assessed as reduction in fungal growth incubated for 24 hrs by broth microdilution method; format: functional; summary of the method: as §1
[13] = tested on: Candida albicans; test: Antifungal activity against Candida albicans ATCC 24443 assessed as reduction in fungal growth incubated for 48 hrs by broth microdilution method; format: functional; summary of the method: as §1
[14] = tested on: Lichtheimia corymbifera; test: Antifungal activity against Lichtheimia corymbifera CCM 8077 assessed as reduction in fungal growth incubated for 48 hrs by broth microdilution method; format: functional; summary of the method: as §1
[15] = tested on: Escherichia coli; test: Antibacterial activity against Escherichia coli ATCC 25922 assessed as reduction in bacterial growth incubated for 24 hrs by broth microdilution method; format: functional; summary of the method: as §3
[16] = tested on: Escherichia coli; test: Antibacterial activity against Escherichia coli ATCC 25922 assessed as reduction in bacterial growth incubated for 48 hrs by broth microdilution method; format: functional; summary of the method: as §3
[17] = tested on: Enterococcus faecalis; test: Antibacterial activity against Enterococcus faecalis ATCC 29212 assessed as reduction in bacterial growth incubated for 24 hrs by broth microdilution method; format: functional; summary of the method: as §3
[18] = tested on: Lichtheimia corymbifera; test: Antifungal activity against Lichtheimia corymbifera CCM 8077 assessed as reduction in fungal growth incubated for 24 hrs by broth microdilution method; format: functional; summary of the method: as §1
[19] = tested on: Enterococcus faecalis; test: Antibacterial activity against Enterococcus faecalis ATCC 29212 assessed as reduction in bacterial growth incubated for 48 hrs by broth microdilution method; format: functional; summary of the method: as §3
[20] = tested on: HepG2; test: Cytotoxicity against human HepG2 cells assessed as reduction in cell viability incubated for 24 hrs by cell-titer 96 aqueous one solution cell proliferation assay; format: functional, cell-based; settings: HepG2, 24 h
[21] = tested on: Candida parapsilosis; test: Antifungal activity against Candida parapsilosis ATCC 22019 assessed as reduction in fungal growth incubated for 48 hrs by broth microdilution method; format: functional; settings: Lodderomyces parapsilosis; summary of the method: as §1
[22] = tested on: HK-2; test: Cytotoxicity against human HK-2 cells assessed as reduction in cell viability incubated for 24 hrs by cell-titer 96 aqueous one solution cell proliferation assay; format: cell-based; settings: HK-2, 24 h

SMILES	MIC [3]	MIC [5]	MIC [6]	MIC [8]	MIC [9]	MIC [11]	MIC [15]	MIC [16]	MIC [17]	MIC [19]	IC50 [20]	other results
Oc1c(I)cc(I)cc1CNNC(O)c1ccc(F)cc1 (stereo not given)	62.5 µM (≈ 32.1 µg/mL)	7.81 µM (≈ 4.01 µg/mL)	15.6 µM (≈ 8.03 µg/mL)	15.6 µM (≈ 8.03 µg/mL)	7.81 µM (≈ 4.01 µg/mL)	31.2 µM (≈ 16.1 µg/mL)	> 500 µM	> 500 µM	15.6 µM (≈ 8.03 µg/mL)	15.6 µM (≈ 8.03 µg/mL)	41.9 µM	MIC [1]: > 500 µM; MIC [2]: 62.5 µM (≈ 32.1 µg/mL); MIC [4]: > 500 µM; MIC [7]: > 500 µM; MIC [10]: 62.5 µM (≈ 32.1 µg/mL); MIC [12]: > 500 µM; MIC [13]: > 500 µM; MIC [14]: > 500 µM; MIC [18]: > 500 µM; MIC [21]: > 500 µM
O=C(NNCc1cc(I)cc(I)c1O)c1ccc(F)cc1	125 µM (≈ 64 µg/mL)	62.5 µM (≈ 32 µg/mL)	125 µM (≈ 64 µg/mL)	62.5 µM (≈ 32 µg/mL)	62.5 µM (≈ 32 µg/mL)	62.5 µM (≈ 32 µg/mL)	> 500 µM	> 500 µM	31.2 µM (≈ 16 µg/mL)	62.5 µM (≈ 32 µg/mL)	52.2 µM	MIC [1]: > 125 µM; MIC [2]: 31.2 µM (≈ 16 µg/mL); MIC [4]: 125 µM (≈ 64 µg/mL); MIC [7]: > 125 µM; MIC [10]: 15.6 µM (≈ 8 µg/mL); MIC [12]: > 125 µM; MIC [13]: > 125 µM; MIC [14]: 31.2 µM (≈ 16 µg/mL); MIC [18]: 15.6 µM (≈ 8 µg/mL); MIC [21]: > 125 µM
CC(C)(C)c1ccc(C(=O)N/N=C/c2cc(I)c(O)c(I)c2)cc1	250 µM (≈ 137 µg/mL)	125 µM (≈ 68.5 µg/mL)	125 µM (≈ 68.5 µg/mL)	125 µM (≈ 68.5 µg/mL)	250 µM (≈ 137 µg/mL)	125 µM (≈ 68.5 µg/mL)	> 500 µM	> 500 µM	250 µM (≈ 137 µg/mL)	500 µM (≈ 274 µg/mL)	45.9 µM	IC50 [22]: > 250 µM
O=C(N/N=C/c1cc(I)c(O)c(I)c1)c1ccc(I)cc1	> 250 µM	> 250 µM	> 250 µM	> 250 µM	> 250 µM	> 250 µM	> 250 µM	> 250 µM	> 250 µM	> 250 µM	> 50 µM	
CC(C)(C)c1ccc(C(=O)NNC(=O)c2cc(I)cc(I)c2O)cc1	> 500 µM	> 500 µM	> 500 µM	> 500 µM	> 500 µM	> 500 µM	> 500 µM	> 500 µM	> 500 µM	> 500 µM	87.3 µM	
O=C(NNC(=O)c1cc(I)cc(I)c1O)c1ccc(I)cc1	250 µM (≈ 158 µg/mL)	62.5 µM (≈ 39.6 µg/mL)	250 µM (≈ 158 µg/mL)	250 µM (≈ 158 µg/mL)	125 µM (≈ 79.2 µg/mL)	125 µM (≈ 79.2 µg/mL)	> 250 µM	> 250 µM	125 µM (≈ 79.2 µg/mL)	250 µM (≈ 158 µg/mL)	25.1 µM	IC50 [22]: > 100 µM
O=C(N/N=C/c1cc(I)c(O)c(I)c1)c1ccc(F)cc1	> 500 µM	> 500 µM	500 µM (≈ 255 µg/mL)	125 µM (≈ 63.8 µg/mL)	> 500 µM	500 µM (≈ 255 µg/mL)	> 500 µM	> 500 µM	> 500 µM	> 500 µM	117 µM	
O=C(N/N=C/c1cc(I)c(O)c(I)c1)c1ccc(Cl)cc1	> 500 µM	> 500 µM	> 500 µM	> 500 µM	> 500 µM	> 500 µM	> 500 µM	> 500 µM	> 500 µM	> 500 µM	> 100 µM	
O=C(N/N=C/c1cc(I)cc(I)c1O)c1ccc(Br)cc1	125 µM (≈ 71.4 µg/mL)	62.5 µM (≈ 35.7 µg/mL)	62.5 µM (≈ 35.7 µg/mL)	62.5 µM (≈ 35.7 µg/mL)	125 µM (≈ 71.4 µg/mL)	62.5 µM (≈ 35.7 µg/mL)	> 250 µM	> 250 µM	250 µM (≈ 143 µg/mL)	250 µM (≈ 143 µg/mL)	22.3 µM	
CC(C)(C)c1ccc(C(=O)N/N=C/c2cc(I)cc(I)c2O)cc1	> 500 µM	> 500 µM	> 500 µM	> 500 µM	> 500 µM	> 500 µM	> 500 µM	> 500 µM	> 500 µM	> 500 µM	41.6 µM	
COc1ccc(C(=O)N/N=C/c2cc(I)c(O)c(I)c2)cc1	> 500 µM	> 500 µM	500 µM (≈ 261 µg/mL)	500 µM (≈ 261 µg/mL)	> 500 µM	> 500 µM	> 500 µM	> 500 µM	> 500 µM	> 500 µM	> 100 µM	
O=C(N/N=C/c1cc(I)c(O)c(I)c1)c1ccc([N+](=O)[O-])cc1	> 500 µM	> 500 µM	250 µM (≈ 134 µg/mL)	250 µM (≈ 134 µg/mL)	> 500 µM	500 µM (≈ 269 µg/mL)	> 500 µM	> 500 µM	> 500 µM	> 500 µM	92.1 µM	
O=C(N/N=C/c1cc(I)cc(I)c1O)c1ccc(I)cc1	> 125 µM	> 125 µM	> 125 µM	> 125 µM	> 125 µM	> 125 µM	> 125 µM	> 125 µM	> 125 µM	> 125 µM	31.8 µM	
